High-throughput results (PubChem BioAssay)
This excerpt belongs to a sample that is enriched for hits.
PTEN del growth = growth suppression of PTEN-null HCT116, primary screen, cell-based, CellTiter-Glo | HCT116 PTEN-null viability, 60 h; stronger effect = lower value | viability, % at 10 µM | 140,000 tested, 1.2% active | AID 827, 2007;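 active means viability at or below a set limit, 4 SD under the median of all tested compounds, cut at about 3.7% in these data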;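 further: PTEN knockout HCT116 line with beta catenin targeted HCT116 as companion control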
Lung fibro prol = antiproliferative effect on LL 47 fibroblasts – human, LL 47 cells, CellTiter-Glo luminescence, primary screen; LL 47 human lung fibroblast viability, ATP luminescence; stronger effect = lower value; 85,000 tested, 1.1% active; viability, % at 10 µM; AID 719, 2007;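 active means viability at or below 50% in the single dose screen; inactive means viability above 50%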;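 further: compound exposure lasted 72 h before the ATP readout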
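Test system: LL 47 human lung fibroblasts / Quantity: 1,150 cells in each well / Medium: IMEM growth medium with 15% fetal bovine serum / Incubation: 72 h compound exposure at 37 °C after overnight plating / Detection: CellTiter-Glo luminescence measuring cellular ATP / Read-out: % viability versus median cells-only luminescence / Benchmarks: cell-only wells, no compound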
H69AR growth 86K = proliferation blockers of H69AR lung cancer cells, primary screen, cell-based, human, 86K library; H69AR lung tumor viability, ATP luminescence, 72 h; stronger effect = lower value; viability, % at 10 µM; 85,000 tested, 6% active;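 active means viability at or below 40%; inactive means viability above 40%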;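 further: multidrug resistant small cell line overexpressing MRP-1 efflux transporter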
PTK2B oligo ant = antagonists of Pyk2 self-association, primary screen, Q293 cells, FERM NanoBiT luminescence, HTS; stronger effect = lower value; z-score (the deposit names both 25 µM and 10 µM); 99,000 tested, 0.83% active; AID 1347419, 2020;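 active means Z-score of -3 or lower, scaled per plate to the spread of control and sample wells; inactive means z-score above -3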;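 further: negative z-score means lost luminescence so less FERM oligomerization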
Target sequence (Q14289 whole entry, looked up): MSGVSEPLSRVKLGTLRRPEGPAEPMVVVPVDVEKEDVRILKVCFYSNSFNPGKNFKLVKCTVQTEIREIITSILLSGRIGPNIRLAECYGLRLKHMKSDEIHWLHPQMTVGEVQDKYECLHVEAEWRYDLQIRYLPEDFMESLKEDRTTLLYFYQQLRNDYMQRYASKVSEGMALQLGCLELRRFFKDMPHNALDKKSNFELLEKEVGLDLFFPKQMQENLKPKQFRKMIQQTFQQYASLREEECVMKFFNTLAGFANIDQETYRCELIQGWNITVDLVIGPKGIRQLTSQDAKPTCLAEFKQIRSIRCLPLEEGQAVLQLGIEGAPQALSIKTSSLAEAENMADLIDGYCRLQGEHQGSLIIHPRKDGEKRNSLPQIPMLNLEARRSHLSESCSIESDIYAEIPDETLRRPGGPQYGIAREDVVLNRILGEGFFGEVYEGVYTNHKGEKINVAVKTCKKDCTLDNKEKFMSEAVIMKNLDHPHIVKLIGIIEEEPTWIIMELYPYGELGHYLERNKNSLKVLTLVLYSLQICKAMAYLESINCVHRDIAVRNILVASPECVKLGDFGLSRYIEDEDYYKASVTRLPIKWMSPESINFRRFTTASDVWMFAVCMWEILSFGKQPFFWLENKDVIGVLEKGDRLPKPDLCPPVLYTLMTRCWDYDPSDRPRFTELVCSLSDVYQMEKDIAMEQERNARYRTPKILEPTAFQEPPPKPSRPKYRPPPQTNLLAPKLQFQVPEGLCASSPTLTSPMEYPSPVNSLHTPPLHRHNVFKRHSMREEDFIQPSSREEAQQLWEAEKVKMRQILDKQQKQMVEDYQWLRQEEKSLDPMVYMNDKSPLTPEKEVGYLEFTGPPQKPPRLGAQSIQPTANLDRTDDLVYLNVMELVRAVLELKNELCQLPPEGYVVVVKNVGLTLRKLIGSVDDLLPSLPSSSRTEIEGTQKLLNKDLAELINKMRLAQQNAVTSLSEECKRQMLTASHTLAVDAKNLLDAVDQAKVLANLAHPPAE
HCT116 bCat-KO = primary screen for growth suppressors in beta-catenin knockout HCT116 cells (colon tumor, human); HCT116 beta-catenin knockout viability, CellTiter-Glo, 60 h; stronger effect = lower value; viability, % at 10 µM; 140,000 tested, 1.5% active;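 active means viability at or under a set limit, the compound median less 4 SD, cut at about 6% in these data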
HUVEC inhibit = inhibitors of HUVEC proliferation, primary screen, cell-based, 384-well; CellTiter-Glo luminescence, 72 h; stronger effect = lower value; viability, % at 10 µM (by protocol); 86,000 tested, 1.1% active; AID 648, 2007;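 active means viability at or below 30%; inactive means viability above 30%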
Hits are given with their value; - = inactive; . = no result shown.

SMILES	PTEN del growth	Lung fibro prol	H69AR growth 86K	PTK2B oligo ant	HCT116 bCat-KO	HUVEC inhibit
CC1CN(S(=O)(=O)c2cccc(C(=O)OC/C(O)=C(\C#N)c3nc4ccccc4[nH]3)c2)CC(C)O1 (configuration not stated)	-	.	.	.	-	.
Cc1ccc(C2Nc3cccc4cccc(c34)N2)s1	-	.	.	.	-	.
COc1ccc(/C=C/C(=O)c2ccc(O)cc2)cc1COc1ccc(F)cc1	-	.	.	-	-	.
CC(=O)OCC(=O)NCC(=O)c1c[nH]c2ccccc12	-	.	.	.	-	.
O=C(NC(c1ccc(Cl)cc1)c1c(O)ccc2ccccc12)c1ccccc1 (configuration not stated)	0.6	.	.	-	1.1	.
Cc1cc(N2CCC(C)CC2)nc(NCc2ccccc2)n1	-	.	.	.	2.8	.
CCCCC(=O)NCc1ccc(Cl)cc1	-	.	.	.	-	.
CCn1c(C)c(C2=CCN(S(=O)(=O)c3ccccc3)CC2)c2ccccc21	-	.	.	.	-	.
CN(C)S(=O)(=O)c1ccc2[nH]cc(/C=C/c3nc4ccccc4c(=O)n3-c3ccccc3)c2c1	-	-	36.5	-	-	-
O=S(=O)(c1ccc(N2CCCC2c2nc3ccccc3s2)nc1)N1CCOCC1 (configuration not stated)	-	-	23	-	-	-
CN(C)c1ccc(/C=N/c2cc(-c3ccccc3)nn2-c2ccccc2)cc1	-	.	.	-	-	.
O=C(C1=C(O)C(=O)N(Cc2ccco2)C1c1ccccc1)c1cccs1 (configuration not stated)	-	-	-	-	-	-
CCOC(=O)N1CCN(C(=O)CCn2c(=S)[nH]c3cc(OCC)c(OCC)cc3c2=O)CC1	-	-	-	.	-	-
CCOc1ccc(OCCCCN2CCCC2)cc1	-	-	-	-	-	-
Cc1nc2c(c(=O)n1CCC1=CCCCC1)c1nc3ccccc3nc1n2/N=C/c1ccccc1	-	-	-	-	-	-
CCOC(=O)c1ccc(Oc2c(C)oc3cc(OS(C)(=O)=O)ccc3c2=O)cc1	-	.	.	.	-	.
CC1(C)CC(NC(=O)c2ccc3c(c2)OCO3)CC(C)(C)N1	-	-	-	-	-	-
Cc1ccc(C(C[N+](=O)[O-])n2nc(C)cc2C)cc1 (configuration not stated)	1.9	.	.	-	3.9	.
COc1ccc(Oc2ccc(/C=C/C(=O)c3ccc(O)cc3)cc2[N+](=O)[O-])cc1	1.3	.	.	.	1.4	.
CC(=O)N1c2ccccc2N(Cc2ccc(C)cc2C)C(=O)C1(C)C	-	45.7	23.4	.	-	-
CCN(CC)S(=O)(=O)c1cccc(C(=O)Nc2cc(C)cc(C)c2)c1	-	-	32.0	-	-	-
COc1cccc(C(=O)/C=C/c2ccc(N3CCCCC3)c([N+](=O)[O-])c2)c1	2.9	.	.	.	3.1	.
N#CC(c1ccc(Cl)cc1)c1ccc2c(C(F)(F)F)cc(C(F)(F)F)nc2n1 (configuration not stated)	0.8	18	4.6	-	0.9	27
CCOC(=O)c1c(NC(=O)CSc2nnnn2C)sc(C)c1-c1ccc(C)cc1	-	-	-	-4.24	-	-
CN(C)Cc1ccccc1Sc1ccc(O)cc1O	-	.	.	.	-	.
SMILES	PTEN del growth	Lung fibro prol	H69AR growth 86K	PTK2B oligo ant	HCT116 bCat-KO	HUVEC inhibit
O=C(NCCCN1CCOCC1)c1ccc(Sc2cccc(Cl)c2)c([N+](=O)[O-])c1	-	.	.	.	-	.
COc1ccc(-c2cc(C(F)(F)F)nc(NCc3cccs3)n2)cc1	-	.	.	.	-	.
Clc1cccc(CN2CCCCCCC2)c1Cl	-	.	.	.	-	.
CCCn1c(=S)[nH]c2cc(OC)c(OC)cc2c1=O	-	-	35.4	-	-	-
O=C1c2ccccc2C(=O)N1CCc1csc(-c2cccc(F)c2)n1	-	.	.	-	-	.
Cc1onc(-c2c(Cl)cccc2Cl)c1C(=O)N1CCCc2ccccc21	-	-	11.8	-	-	-
CC(C)(C)c1ccc(C(=O)OCCNC(=O)c2c(Cl)nc3ccccn23)cc1	-	-	-	-3.17	-	-
COc1ccc(Cl)cc1NC(=O)c1cc(-c2ccccc2O)n[nH]1	-	.	.	.	-	.
O=C1COc2ccc(-c3csc(NCC4CCCO4)n3)cc2N1 (configuration not stated)	-	-	-	-	-	-
NC(=O)c1cc(Br)cc2c3c([nH]c12)CCCC3	-	-	18	-	-	-
Cc1cc(Cl)ccc1NC(=O)NC1CCN(S(=O)(=O)c2ccc(F)cc2)CC1	-	-	39	-	-	-
O=C(Oc1cccc2cccnc12)c1ccco1	1.8	5.2	1.5	-	3.0	-
CCOc1ccc(C2=NNC(c3cccs3)=Nc3ccc(OCC)cc32)cc1	-	.	.	.	-	.
CCOC(=O)CN1C2=NCCN2c2ccccc21	-	-	-	-	-	-
COc1ccc(Cn2c(CCC(=O)Nc3ccc(C)c(C)c3)nc3cccnc32)cc1	-	-	37	-	-	-
COc1cccc(/C=N/NC(=O)c2ccccc2N(Cc2ccccc2)S(=O)(=O)c2ccccc2)c1OC	-	.	.	-	-	.
CCOC(=O)c1sc(NC(=O)COC(=O)CNC(=O)C2CCCCC2)c(C(=O)OCC)c1C	-	.	.	.	-	.
Fc1cc(Br)ccc1Nc1nc2ccccc2n2nnnc12	-	-	25	.	-	-
COc1cccc(C(=O)Nc2ccc(NC(C)=O)cc2)c1	-	.	.	-	-	.
Cc1nc(OCC(=O)c2ccc(Cl)cc2)c(C#N)c2c1COC(C)(C)C2	-	-	-	-	-	-
COc1ccc(C(=O)Nc2nnc(-c3ccccc3)o2)cc1OC	-	-	33	-	-	-
COc1ccc(-c2cc(C(F)(F)F)c(C#N)c(SCC(=O)Nc3ccccc3C#N)n2)cc1	-	.	.	.	3.2	.
COc1cccc(-c2nn(-c3ccccc3)cc2C(=O)Nc2nccs2)c1	-	-	35.7	-3.65	-	-
CNc1ccc(/C=C2\COc3ccccc3C2=O)cc1[N+](=O)[O-]	-	-	16	-	-	-
O=C(c1cc(-c2cccs2)nc2ccccc12)N1CCN(S(=O)(=O)c2cccc(F)c2)CC1	-	-	20.8	-	-	-
Cc1ccccc1-c1nc(CN2CCC(C(=O)NCCC3=CCCCC3)CC2)c(C)o1	2.4	-	28.2	-	2.4	4.8
CN(C1=C(NC(=O)c2ccc(Cl)cc2)C(=O)c2ccccc2C1=O)c1ccccc1	1.6	.	.	-	1.6	.
COc1ccc(-c2nnc(SCC(=O)c3[nH]c(C)c(C(C)=O)c3C)o2)cc1	-	-	5.3	-	-	-
CC(=O)C1=C(C)OC(N)=C(C#N)C1c1cc2cccc(C)c2nc1Cl (configuration not stated)	-	.	.	-	-	.
